Positions count from the first letter of the chain named. pIC50: −log10 of the molar value. Active and inactive are the calls of the source. The rule behind the calls is not given here.

inhibition, IC50 and Activity data for 15 compounds are collected here from ChEMBL document CHEMBL4184297, “Discovery and validation of 2-styryl substituted benzoxazin-4-ones as a novel scaffold for rhomboid protease inhibitors” (Bioorg Med Chem Lett, 2018).

Experiment [1] deals with Escherichia coli. In words: Inhibition of recombinant Escherichia coli N-terminal His-tagged rhomboid protease GlpG expressed in Escherichia coli C43(DE3) cells at 250 uM using gurken as substrate preincubated for 30 mins followed by substrate addition measured after 90 mins by SDS-PAGE analysis.
For experiment [2], the target named is Chymotrypsinogen A (Bos taurus, UniProt P00766). In words: Inhibition of bovine pancreas alpha-chymotrypsin using KSp21 as substrate preincubated for 30 mins followed by substrate addition measured after 50 to 60 mins by fluorescence assay.
In experiment [3] the target is T1, Neutrophil elastase (Homo sapiens) (UniProt P08246).
T1 sequence (whole entry): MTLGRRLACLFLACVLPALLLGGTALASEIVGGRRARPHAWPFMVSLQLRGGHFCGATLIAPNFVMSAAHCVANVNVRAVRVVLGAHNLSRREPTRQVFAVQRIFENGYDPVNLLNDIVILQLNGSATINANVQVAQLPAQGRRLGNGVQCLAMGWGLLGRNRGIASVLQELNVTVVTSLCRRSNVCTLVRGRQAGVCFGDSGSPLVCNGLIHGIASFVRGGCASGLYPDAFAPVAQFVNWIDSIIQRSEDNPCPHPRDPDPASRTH
In words: Inhibition of human neutrophil elastase at 10 uM using N-Methoxysuccinyl-Ala-Ala-Pro-Val-p-nitroanilid as substrate preincubated for 20 mins followed by substrate addition measured at 1 min time interval for 5 mins by fluorescence assay.

Experiment [4] is filed under the species Bos taurus. In words: Inhibition of bovine pancreas trypsin at 10 uM using Z-Gly-Gly-Argaminomethylcoumarin as substrate preincubated for 30 mins followed by substrate addition measured at 1 min time interval for 5 mins by fluorescence assay. In a few lines:
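Compound or DMSO preincubated with 10 nM bovine pancreatic trypsin in PBS for 30 min at 30°C. Started with Z-Gly-Gly-Arg-AMC (1 mM stock). AMC fluorescence (ex 340/em 440) read every 1 min for 5 min. Initial slope gives velocity; % activity = V inhibitor/V DMSO × 100.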

In experiment [5] the test system is Escherichia coli. In words: Reversible inhibition of recombinant Escherichia coli N-terminal His-tagged rhomboid protease GlpG expressed in Escherichia coli C43(DE3) cells assessed as recovery of enzyme activity at 10 uM using KSp76 as substrate preincubated for 1 hr followed by substrate addition measured over 120 mins by rapid dilution based fluorescence assay. In a few lines: (§1)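 Rapid-dilution recovery. Inhibitor preincubated 1 h with 0.4 µM GlpG in 20 mM HEPES-NaOH pH 7.4, 150 mM NaCl, 0.05% DDM, then diluted 100-fold into buffer with 10 µM KSp76. Fluorescence (ex 553/em 583) monitored continuously for 120 min.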

Experiment [6] can be described thus: Inhibition of recombinant Escherichia coli N-terminal His-tagged rhomboid protease GlpG expressed in Escherichia coli C43(DE3) cells using KSp53 as substrate incubated for 1 hr followed by substrate addition by fluorescence assay. Particulars: in the assay text read “KSp35” for “KSp53”. In a few lines: (§2)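 Started with 10 µM quenched fluorogenic peptide (KSp35 or KSp76). Fluorescence normalized to DMSO and plotted against log concentration; apparent IC50 from nonlinear regression.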

For experiment [7], the system named is Escherichia coli. In words: Binding affinity to wild type recombinant Escherichia coli rhomboid protease GlpG expressed in Escherichia coli C43(DE3) cells by electrospray mass spectrometric analysis. The method, boiled down: (§3)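 GlpG (wild type or rhomboid mutants) expressed in E. coli C43(DE3) and purified, then reacted in vitro with compound or vehicle. Covalent adduct detected by electrospray mass spectrometry as an added peak with the expected mass shift over free enzyme. Two independent experiments.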

The target in experiment [8] is T2, Cathepsin G (Homo sapiens) (UniProt P08311).
T2 sequence (whole entry): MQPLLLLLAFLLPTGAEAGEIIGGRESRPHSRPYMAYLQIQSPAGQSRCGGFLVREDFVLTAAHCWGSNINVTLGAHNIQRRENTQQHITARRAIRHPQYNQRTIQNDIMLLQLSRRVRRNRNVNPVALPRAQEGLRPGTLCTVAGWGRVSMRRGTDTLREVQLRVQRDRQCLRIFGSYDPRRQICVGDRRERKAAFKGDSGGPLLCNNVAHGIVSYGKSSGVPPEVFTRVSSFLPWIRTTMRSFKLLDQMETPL
In words: Inhibition of human neutrophil cathepsin G at 10 uM using N-Succinyl-Ala-Ala-Pro-Phe-p-nitroanilide as substrate preincubated for 30 mins followed by substrate addition measured at 1 min time interval for 5 mins by fluorescence assay. Conditions: in the assay text read “absorbance assay” for “fluorescence assay”. The method, boiled down:
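Compound or DMSO preincubated with 200 nM human neutrophil cathepsin G for 30 min at 37°C in 100 mM HEPES, 500 mM NaCl, pH 7.4. Started with Suc-AAPF-pNA (2 mM stock). Absorbance at 410 nm read every 1 min for 5 min. Initial slope gives velocity; % activity relative to DMSO.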

The target in experiment [9] is Chymotrypsinogen A (Bos taurus) (UniProt P00766). In words: Inhibition of bovine alpha-chymotrypsin at 250 uM using N-Succinyl-Ala-AlaPro-Phe-p-nitroanilide as substrate incubated for 30 mins followed by substrate addition measured over 5 mins by spectroscopic method.
The subject of experiment [10] is Escherichia coli. In words: Reversible inhibition of recombinant Escherichia coli N-terminal His-tagged rhomboid protease GlpG expressed in Escherichia coli C43(DE3) cells assessed as recovery of enzyme activity at 1 uM using KSp76 as substrate preincubated for 1 hr followed by substrate addition measured over 120 mins by rapid dilution based fluorescence assay. The method, boiled down: as §1

Experiment [11] has as its system T3, Rhomboid protease GlpG (Escherichia coli (strain K12)), P09391 [H254A].
T3 sequence (whole entry): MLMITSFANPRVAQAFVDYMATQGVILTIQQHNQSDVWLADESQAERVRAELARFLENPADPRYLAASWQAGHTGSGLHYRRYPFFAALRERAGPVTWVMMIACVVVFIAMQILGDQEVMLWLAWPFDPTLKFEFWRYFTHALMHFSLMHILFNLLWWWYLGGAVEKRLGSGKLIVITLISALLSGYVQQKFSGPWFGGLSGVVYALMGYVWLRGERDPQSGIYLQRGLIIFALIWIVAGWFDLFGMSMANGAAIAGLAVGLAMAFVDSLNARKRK
In words: Binding affinity to recombinant Escherichia coli rhomboid protease GlpG H254A mutant expressed in Escherichia coli C43(DE3) cells by electrospray mass spectrometric analysis. In a few lines: as §3

Experiment [12] in a line: Inhibition of recombinant Escherichia coli N-terminal His-tagged rhomboid protease GlpG expressed in Escherichia coli C43(DE3) cells using KSp76 as substrate incubated for 1 hr followed by substrate addition by fluorescence assay. In a few lines:
as §2

The test system of experiment [13] is T4, Rhomboid protease GlpG (Escherichia coli (strain K12)), P09391 [S201T].
T4 sequence (whole entry): T3 sequence (whole entry) with S201T, A254H
In words: Binding affinity to recombinant Escherichia coli rhomboid protease GlpG S201T mutant expressed in Escherichia coli C43(DE3) cells by electrospray mass spectrometric analysis. In a few lines:
as §3

Experiment [14] has as its target T5, Rhomboid protease GlpG (Escherichia coli (strain K12)) (UniProt P09391).
T5 sequence (whole entry): T3 sequence (whole entry) with A254H
In words: Binding affinity to recombinant Escherichia coli rhomboid protease GlpG His150 mutant expressed in Escherichia coli C43(DE3) cells by electrospray mass spectrometric analysis. In a few lines: as §3

Experiment [15] has as its system Escherichia coli. In words: Reversible inhibition of recombinant Escherichia coli N-terminal His-tagged rhomboid protease GlpG expressed in Escherichia coli C43(DE3) cells assessed as recovery of enzyme activity at 50 uM using KSp76 as substrate preincubated for 1 hr followed by substrate addition measured over 120 mins by rapid dilution based fluorescence assay. In a few lines: as §1

On to `O=c1oc(-c2ccccc2F)nc2ccccc12`, for which the inhibition entry in [1] was “inactive”.
For `O=c1oc(-c2ccccc2)nc2ccccc12`, in experiment [1], the inhibition result is “inactive”.
Usually pIC50 stands for the negative decadic logarithm of the IC50, by convention in mol/L. `O=c1oc(Cl)c(Cl)c2ccccc12`: in experiment [2], the negative-log IC50 (pIC50) was 5.46. The inhibition entry in [3] and in experiment [4] was “Active” throughout.
For `COc1oc(=O)c2cc(N)ccc2c1Cl`, the inhibition entry in [5] is “inactive”.
For the compound `O=c1oc(/C=C/c2ccccc2)nc2ccccc12`, the inhibition entry in experiment [1] and in experiment [8] was “Active” each time. Moreover, the pIC50 in [6] was 5.43. Also, the inhibition entry in experiment [3], in experiment [9] and in experiment [4] was “inactive” in each case. Also, in experiment [7], the outcome was Active.
Take `COc1ccc(-c2nc3ccccc3c(=O)o2)cc1`: in experiment [1], the inhibition entry is “inactive”.
For `O=c1oc(-c2ccco2)nc2ccccc12`, in [1], the inhibition result was “inactive”.
As for `O=c1oc(-c2cccc(Br)c2)nc2ccccc12`, the inhibition entry in experiment [1] is “inactive”.
`O=C1CC(c2ccccc2)N1C(=O)Oc1ccccc1` (configuration not stated): in experiment [10], the inhibition result is “Active”.
On to `COc1ccc(/C=C/c2nc3ccccc3c(=O)o2)cc1`, for which the inhibition result in experiment [1] is “Active”. The pIC50 in experiment [6] is 4.32. The inhibition entry in [3], in [8] and in experiment [4] was “inactive” in each case.
For `O=c1oc(-c2cccc(F)c2)nc2ccccc12`, in experiment [1], the inhibition result is “inactive”.
In the case of `O=c1oc(/C=C/c2ccc(F)c(F)c2)nc2ccccc12`, in experiment [1], the inhibition entry is “inactive”.
Consider `O=c1oc(-c2ccc(F)cc2)nc2ccccc12`, for which the inhibition result in experiment [1] was “inactive”.
On the same count and under the same terms, the same measure for `CCC(=O)Oc1c(/C=C/c2nc3ccccc3c(=O)o2)cccc1OC`: “inactive”.
For `O=c1oc(/C=C/c2ccccc2Cl)nc2ccccc12`, the result in experiment [11] and in experiment [13] was inactive. The inhibition entry in [1], in experiment [8] and in experiment [15] was “Active” throughout. In addition, in [12], the negative-log IC50 (pIC50) was 5.36. Besides, the inhibition result in [3], in experiment [9] and in experiment [4] was “inactive” in each case. In addition, the outcome in experiment [7] and in experiment [14] was Active.
